DENV2 CPE rescue: protects cells from dengue virus 2 cytopathic effect | 350,000 tested, 1.7% active | CPE inhibition, % at 9.99 µM | DENV2-infected cells, cytopathic effect rescue, plate reader; in the data active means CPE inhibition above about 20%, passing the limit was not always enough; inconclusive means no clear call, values can overlap the other calls; tested in BHK-21 cells;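 further: 0% = median of neutral control wells and 100% = median of positive control wells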
FGF22 binding: binders of recombinant human FGF22 by thermal shift | SYPRO orange fluorescence; percent of sucrose octasulfate shift, DMSO zero | activity (Tm shift, normalised), % at 9.99 µM | 340,000 tested, 1.5% active | AID 651658;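 active means mean Tm shift, scaled 0 neutral to 100 positive control, at about 1.3% or above, every replicate too, limit read from the data; inconclusive means no clear call, values can overlap the other calls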
CFTR F508del cor: correctors of CFTR F508del function in bronchial epithelial cells. CFBE cells, YFP halide quenching; stimulated with forskolin plus potentiator P3; % fluorescence drop versus neutral controls. activity (quench increase), % at 7.58 µM. 350,000 tested, 0.36% active. AID 720511;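 active means mean added fluorescence quench of at least 8% versus neutral control, with both replicates also reaching 8%; inconclusive means only one of the mean or replicate conditions met; inactive means mean below 8% and not both replicates reaching 8%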;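 further: cells transiently co-express mutant CFTR-F508del with the halide-sensitive YFP; corrector assay measuring rescue of mutant channel to the surface after 24 h compound exposure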
E-sel inducer: induces E-selectin expression in human endothelial cells | P16581 | activation, % at 7.58 µM | 260,000 tested, 0.37% active | AID 686992 | HUVEC E-selectin immunofluorescence imaging; normalized: neutral wells 0, TNF-alpha wells 100;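 active means mean E-selectin-positive cell signal at least 10% of the positive control, reached in at least 60% of replicates, without over 20% cell loss; inconclusive means no rule given, readout overlaps actives, possibly toxicity-flagged; inactive means the rest, including those meeting only one limit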
Target sequence (P16581 whole entry, looked up): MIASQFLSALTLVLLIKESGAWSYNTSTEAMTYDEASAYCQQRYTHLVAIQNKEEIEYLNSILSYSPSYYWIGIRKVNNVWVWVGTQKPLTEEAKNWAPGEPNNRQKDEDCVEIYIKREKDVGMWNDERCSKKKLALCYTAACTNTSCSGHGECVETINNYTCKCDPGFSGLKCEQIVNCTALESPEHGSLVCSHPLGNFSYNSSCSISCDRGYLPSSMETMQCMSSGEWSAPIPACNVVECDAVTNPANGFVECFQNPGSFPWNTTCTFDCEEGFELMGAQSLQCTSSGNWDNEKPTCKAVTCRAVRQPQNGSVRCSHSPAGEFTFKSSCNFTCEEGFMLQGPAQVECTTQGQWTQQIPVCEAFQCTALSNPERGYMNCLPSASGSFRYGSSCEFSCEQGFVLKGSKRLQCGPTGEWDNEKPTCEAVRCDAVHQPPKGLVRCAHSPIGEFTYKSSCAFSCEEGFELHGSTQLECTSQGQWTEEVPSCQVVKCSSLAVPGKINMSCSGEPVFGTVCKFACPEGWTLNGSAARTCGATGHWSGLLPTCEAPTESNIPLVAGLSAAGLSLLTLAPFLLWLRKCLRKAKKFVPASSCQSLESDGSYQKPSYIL
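Test system – human umbilical vein endothelial cells (HUVEC), E-selectin induction · Input – 3,000 HUVEC seeded per well · Buffer or medium – EGM-2, gelatin · Compound dosing – single-point compound dose · Detection – immunofluorescence imaging · Measure – percent E-selectin-positive cells · Controls – TNF-alpha high, DMSO low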
ERAP1 inh: inhibitors of human ERAP1 aminopeptidase. recombinant ERAP1, Leu-AMC fluorescence, 60 min. AID 652197. inhibition, % at 10.7 µM. 340,000 tested, 0.15% active. Q9NZ08;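 active means mean replicate inhibition of at least 30%, or all replicates individually reaching that 30% level; inactive means mean below 30% and not every replicate reaching it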;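 further: 0% = neutral control wells and 100% = L-leucinethiol positive control wells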
The depositor's hits bear a star; u = inconclusive; x = not tested or not shown; ! = not confirmed by another sample. A selection: hits, their analogues and other compounds. The true share with any hit is near 3.7%.

SMILES	DENV2 CPE rescue	FGF22 binding	CFTR F508del cor	E-sel inducer	ERAP1 inh
CN(C)CCNC(C(=O)Nc1cc(Cl)cc(Cl)c1)c1ccccc1 (stereo not drawn)	-3	43*	3	x	2
COc1cc(-c2cnc3c(NC(C)=O)cc(-c4ccccc4CN(C)C)cn23)cc(OC)c1OC	25*	0	-3	x	14
CCC(=O)N1[C@H](CO)[C@H]2c3ccccc3N(C(=O)c3ccc4c(c3)OCO4)C[C@H]21	-1	0	1	0	1
Cc1cccc(NC(=S)Nn2cnnc2)c1C	18	43*	-2	x	-1
COc1ccc(CNC(=O)C[C@@H]2CC[C@H](NC(=O)c3ccc4c(c3)OCO4)[C@@H](CO)O2)cc1	0	0	-2	0	-2
CS(=O)(=O)Nc1nnc(SCC(=O)Nc2cccc([N+](=O)[O-])c2)s1	6	43*	0	x	-5
O=C(C[C@H]1C[C@H]2c3cc(NC(=O)c4cccnc4)ccc3O[C@H]2[C@H](CO)O1)NCc1ccncc1	0	0	0	0	2
C[C@H]1CN([C@@H](C)CO)C(=O)c2cc(-c3cncnc3)cnc2O[C@@H]1CN(C)CC1CCCC1	8	0	1	0	3
Nc1nc(-c2ccccc2)c(CCCOc2ccc(NC(=O)CBr)cc2)c(=O)[nH]1	24*	0	-1	x	-2
C[C@H](CO)N1C[C@H](C)[C@H](CN(C)Cc2ccc(C(=O)Nc3ccccc3N)cc2)Oc2c(NS(=O)(=O)c3cn(C)cn3)cccc2C1=O	34*	0	-1	x	-2
C[C@H](CO)N1C[C@H](C)[C@@H](CN(C)Cc2ccc(-c3ccccc3)cc2)Oc2ncc(C#CCN(C)C)cc2C1=O	u	1	-3	0	0
COCC(=O)Nc1ccc2c(c1)C(=O)N(C)[C@H]1CC[C@@H](CC(=O)NCCc3ccncc3)O[C@@H]1CO2	7	0	2	0	-2
Cc1ccccc1CN1CCNC(=O)C1CC(=O)O (stereo not drawn)	33*	0	-2	0	-1
CN(C)C(=O)c1cccc(-c2ccc(C3[C@@H]4CN(S(=O)(=O)c5cccc(Cl)c5)C[C@H]3N4)cc2)c1 (stereo partly drawn)	-2	0	1	0	x
Cc1noc(C)c1S(=O)(=O)N(C)C[C@H]1OCCCC[C@H](C)Oc2ccc(NC(=O)Nc3ccc(F)cc3)cc2C(=O)N([C@@H](C)CO)C[C@@H]1C	73*	0	0	0	1
CN(Cc1cnc2nc(N)nc(N)c2n1)c1ccc(C(=O)NC(CCC(=O)O)C(=O)O)c2ccccc12 (stereo not drawn)	6	0	11*	0	-30
COCCNC(=O)C[C@H]1CC[C@@H]2[C@H](COc3ccc(NC(=O)c4cnccn4)cc3C(=O)N2C)O1	5	0	-3	0	2
Oc1ccccc1C=NNC(=S)Nc1ccc(F)cc1	-5	0	8	0	0
Cc1[nH][nH]c(=O)c1C=Nc1ccc(C(F)(F)F)cc1	-6	0	x	0	5
Fc1ccc(NC(=S)NCCc2ccccn2)cc1	-4	44*	-2	x	0
COCc1cn(CC[C@@H]2CC[C@@H](NC(=O)c3ccccc3)[C@@H](CO)O2)nn1	-1	0	-1	-3	-1
Cc1noc(C)c1NC(=O)Nc1ccc2c(c1)CC(=O)N([C@H](C)CO)C[C@@H](C)[C@@H](CN(C)C)O2	-9	0	-1	-4	-3
CN(C)C(=O)[C@H]1[C@H](CO)[C@H]2Cn3c(ccc(-c4ccccc4F)c3=O)[C@H]2N1C(=O)C1CC1	0	0	0	0	x
CCCNC(=O)[C@@H]1N[C@@H]2c3ccc(-c4cccc(F)c4)c(=O)n3C[C@@H]2[C@H]1CO	x	x	1	0	x
O=C(NCCc1ccncc1)[C@@H]1[C@@H](CO)[C@@H]2Cn3c(ccc(-c4ccncc4)c3=O)[C@H]1N2	3	0	-1	0	3
SMILES	DENV2 CPE rescue	FGF22 binding	CFTR F508del cor	E-sel inducer	ERAP1 inh
COc1cc(OC)c2c(-c3ccccc3)cc(=O)oc2c1C(CCN1CCN(c2ccccc2)CC1)c1ccc(N(C)C)cc1 (stereo not drawn)	-8	0	5	0	x
COc1ccc(S(=O)(=O)N(C)C[C@H]2Oc3c(NC(=O)NC4CCCCC4)cccc3C(=O)N([C@H](C)CO)C[C@@H]2C)cc1	70*!	0	2	0	2
C[C@@H]1CCCCO[C@@H](CN(C)C(=O)Nc2ccccc2)[C@H](C)CN([C@H](C)CO)C(=O)c2cc(NC(=O)c3ccncc3)ccc2O1	-11	x	1	x	-1
Cc1nn(CC(=O)NC2CC2)c(C)c1S(=O)(=O)N(C)C	3	43*	1	0	1
Cc1ccc(Nc2nc(-c3cccnc3)nc3ccccc23)cc1	-3	0	12*	0	-1
Cc1cc(NC(=O)CSc2nnc(C3COc4ccccc4O3)n2N)no1 (stereo not drawn)	2	43*	-5	0	-3
O=C(COc1ccc(S(=O)(=O)NC2CCCCC2)cc1)NC1CC1	2	0	2	0	0
O=C(O)C1OC(Oc2cc3oc(-c4ccccc4)cc(=O)c3c(O)c2O)C(O)C(O)C1O (stereo not drawn)	u	-1	1	x	2
COc1ccc([N+](=O)[O-])cc1N(CC(=O)Nc1ccccc1C(=O)N1CCCC1)S(C)(=O)=O	-3	44*	1	0	-2
CN(C)C(=O)c1cccc(-c2ccc3c(c2)[C@@H]2[C@@H](CCN2C(=O)c2cccc(F)c2)[C@H](CO)N3C)c1	39*	0	0	0	-1
O=C(NNc1c(F)c(F)cc(F)c1F)C1CCN(S(=O)(=O)c2ccccc2F)CC1	43*	0	-3	x	0
O=C(N[C@H](Cc1cc(=O)[nH]c2ccccc12)C(=O)O)c1ccc(Cl)cc1	9	0	1	x	1
C[C@@H]1CCCCO[C@H](CN(C)S(=O)(=O)c2cccs2)[C@@H](C)CN([C@@H](C)CO)C(=O)c2cc(NS(=O)(=O)c3ccccc3)ccc2O1	-1	x	-1	0	-6
CN=C(NC(=O)Nc1c(C)cccc1C)NC(=O)Nc1c(C)cccc1C	-2	44*	-3	x	-3
Cc1ccc(/C=C/C(=O)O)cc1S(=O)(=O)NCc1ccco1	5	43*	-2	0	-4
CCOc1ccc(NC(=O)c2ccc(NC(=S)NC3CCCCC3)cc2)cc1	-2	0	-1	3	-1
O=c1[nH]c2ccccc2nc1-c1ccccc1	10	0	0	1	x
CC(C)(C)c1ccc(/C=C/C(=O)c2ccc(NC3=NCCCS3)cc2)cc1	10	43	8.3*	0	0
C[C@H](CO)N1C[C@H](C)[C@@H](CN(C)S(=O)(=O)c2ccc(Cl)cc2)OCCCC[C@H](C)Oc2ccc(NC(=O)Nc3ccc4c(c3)OCO4)cc2C1=O	-18	0	-1	0	-3
CCCNC(=O)N(C)C[C@@H]1Oc2cc(-c3cncnc3)ccc2S(=O)(=O)N([C@H](C)CO)C[C@H]1C	19	0	2	1	2
CC(C)CC(=O)Nc1cccc(C(C)O)c1 (stereo not drawn)	-4	43*	-1	2	-1
